Assay outcomes deposited in PubChem BioAssay by several laboratories.
SENP7 block: SENP7 protease inhibition; inhibition, % at 5 µM; 1.5% of 330,000 active; recombinant SENP7, Z-RLRGG-aminoluciferin luminescence, 40 min; Q9BQF6; AID 434973;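 active means inhibition above about 50% at the single test dose, limit read from the data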
SENP1 FRET inh: blocks the human SENP1 SUMO protease catalytic domain | recombinant SENP1 catalytic domain, CyPet-SUMO1-YPet FRET cleavage | inhibition, % at 10 µM | 0.21% of 360,000 active | AID 624204;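 active means inhibition at least 30% at 10 µM, raw YFP signal under a set limit, fluorescence ratio 0.5 to 1.5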
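Test system: human SENP1 catalytic domain; medium: Tris pH 8 buffer plus EDTA, NaCl, BME, BSA, NP40, catalase; incubation: 50 min reaction at room temperature; technique: FRET, CFP and YFP emission; controls: no-enzyme low control and enzyme-plus-DMSO high control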
SENP8 block-1: blocks human SENP8 cleavage of Nedd8 substrate. Q96LD8. recombinant SENP8, Nedd8 substrate fluorescence. inhibition, % at 20 µM. 0.64% of 360,000 active. AID 602440; in the data active means inhibition mostly above about 40%, no sharp cut-off; inactive means mostly below about 27%
Target sequence (Q96LD8 whole entry, looked up): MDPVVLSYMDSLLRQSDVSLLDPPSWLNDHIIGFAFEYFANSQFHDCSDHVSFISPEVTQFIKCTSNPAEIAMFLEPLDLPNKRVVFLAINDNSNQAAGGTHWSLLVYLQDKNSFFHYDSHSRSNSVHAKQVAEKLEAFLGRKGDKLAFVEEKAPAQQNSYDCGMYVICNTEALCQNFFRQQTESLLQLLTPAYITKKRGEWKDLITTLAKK
SENP6 block: inhibitors of human SENP6 protease; Q9GZR1; Recombinant SENP6 catalytic domain, aminoluciferin luminescence; inhibition, % at 10 µM; 1.8% of 330,000 active; AID 2599;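 active means inhibition above about 50% at the single tested dose, limit read from the data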
Target sequence (Q9GZR1 628-1112 limits assumed): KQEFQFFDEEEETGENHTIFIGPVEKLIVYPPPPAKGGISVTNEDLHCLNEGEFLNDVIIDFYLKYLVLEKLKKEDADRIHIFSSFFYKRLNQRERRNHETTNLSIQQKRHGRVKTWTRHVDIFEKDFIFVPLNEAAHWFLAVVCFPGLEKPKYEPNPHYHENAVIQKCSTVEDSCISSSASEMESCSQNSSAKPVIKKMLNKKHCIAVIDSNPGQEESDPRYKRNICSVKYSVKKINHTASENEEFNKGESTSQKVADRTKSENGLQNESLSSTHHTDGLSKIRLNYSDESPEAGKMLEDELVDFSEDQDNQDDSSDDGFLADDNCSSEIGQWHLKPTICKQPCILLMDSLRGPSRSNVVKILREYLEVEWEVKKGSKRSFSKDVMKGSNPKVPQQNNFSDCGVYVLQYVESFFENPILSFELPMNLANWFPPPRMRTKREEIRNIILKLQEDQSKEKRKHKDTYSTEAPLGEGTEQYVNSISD
HSP90 refold inh: inhibitors of HSP90 luciferase refolding in rabbit reticulocyte lysate | luciferase refolding luminescence, 3 h | AID 1789 | inhibition, % at 5.6 µM | 0.91% of 290,000 active;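 active means inhibition above the screen-wide mean plus 3 SD, computed separately per campaign, cut at about 16% in these data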;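 further: inhibitors lower the luminescence because luciferase stays unfolded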
SENP8 block-2: inhibitors of human SENP8 protease | Q96LD8 | purified SENP8, Z-RLRGG-aminoluciferin cleavage, luminescence | inhibition, % at 10 µM | 1.2% of 330,000 active | AID 2540; in the data active means inhibition above about 50%
SENP8 confirm: human SENP8 inhibition, confirmed. AID 488912. 40% of 6,200 active. inhibition, % at 12.5 µM. shares compounds with SENP7 block. Recombinant SENP8, Z-RLRGG-aminoluciferin luminescence, 60 min;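 active means mean inhibition across replicates above about 50%, limit read from the data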
SENP6 confirm: confirmation of human SENP6 protease inhibitors; 58% of 6,200 active; AID 488915; recombinant SENP6, Z-RLRGG-aminoluciferin luminescence; shares compounds with SENP7 block; inhibition, % at 12.5 µM
SENP7 conf: human SENP7 inhibition, confirmed | shares compounds with SENP7 block | recombinant SENP7, Z-RLRGG-aminoluciferin luminescence, 40 min | inhibition, % at 12.5 µM | 69% of 6,200 active
Casp3 select: inhibits human caspase-3 in SENP selectivity test; purified caspase-3, Z-DEVD-aminoluciferin luminescence, 60 min; inhibition, % at 12.5 µM; 60% of 6,200 active; shares compounds with SENP7 block; AID 488918;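 active means mean inhibition above about 50%, limit read from the data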
SENP luc ctr: luminescence interference (SENP counter-screen). shares compounds with SENP7 block. Pre-incubated SENP8/Z-RLRGG-aminoluciferin, luciferase luminescence interference. inhibition, % at 12.5 µM. 39% of 6,200 active;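 active means mean inhibition above about 50% when retested at one dose, limit read from the data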
Of the large screens only hits and unclear results are named; the others gave an inactive call (follow-up assays come after a bar, where shown). A selection: hits, their analogues and other compounds. The true share with any hit is near 2.9%.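 How the source made its calls, unless noted: active means mean inhibition above about 50% in the one-dose retest (limit read from the data); inactive means the rest.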

CC(C)CCn1c(N)c(C(=O)NCc2cccs2)c2nc3ccccc3nc21	SENP7 block 50.6, SENP6 block 80.0, SENP8 block-2 87.5 | SENP8 confirm inactive | SENP6 confirm inactive | SENP7 conf inactive | Casp3 select inactive | SENP luc ctr inactive
O=[N+]([O-])c1ccccc1Cl	none (no result: HSP90 refold inh)
COC(=O)CC1(CC(=O)OC)C(=O)N(c2ccccc2)C(=O)N(c2ccccc2)C1=O	none
CN(C)C(=O)Oc1ccc(OC(=O)c2ccccc2)cc1	SENP6 block 90.0, SENP8 block-2 80.7 | SENP8 confirm 64.9 | SENP6 confirm 89.3 | SENP7 conf 98.2 | Casp3 select 92.5 | SENP luc ctr 50.9
CN1C(=O)C(=Cc2ccc(Sc3ccccc3)o2)C(=O)N(C)C1=S	none (no result: HSP90 refold inh)
O=C1NCN(c2ccccc2)C12CCN(C(c1ccccc1)c1nnnn1Cc1ccccc1)CC2 (configuration not stated)	none (no result: SENP7 block, SENP6 block, HSP90 refold inh, SENP8 block-2)
O=C(Nc1ccc(Cl)c(Cl)c1)c1ccco1	SENP6 block 56.5, SENP8 block-2 51.2 | SENP8 confirm 59.6 | SENP6 confirm 57.6 | SENP7 conf 85.0 | Casp3 select inactive | SENP luc ctr inactive
Cc1cccc(N=Nc2ccc(N(C)C)cc2)c1	SENP7 block 87.1, SENP6 block 90.2, SENP8 block-2 84.3 | SENP8 confirm inactive | SENP6 confirm 82.7 | SENP7 conf inactive | Casp3 select inactive | SENP luc ctr inactive
CC(C)OCCCNC(=O)c1c(N)n(Cc2cccs2)c2nc3ccccc3nc12	SENP6 block 63.7 | SENP8 confirm inactive | SENP6 confirm inactive | SENP7 conf inactive | Casp3 select inactive | SENP luc ctr inactive
CC(C)CNC(=O)c1c(N)n(Cc2ccco2)c2nc3ccccc3nc12	none
Nc1c2c(nc3sc4c(c13)CCCC4)CCCCC2	SENP7 block 71.7, SENP6 block 81.0, SENP8 block-2 69.3 | SENP8 confirm inactive | SENP6 confirm inactive | SENP7 conf inactive | Casp3 select 50.1 | SENP luc ctr inactive
COc1ccc(-c2nn(CCC#N)cc2C(=O)Nc2ccccc2)cc1OC	none
Cc1ncc(CN2CCCC(C(=O)c3sccc3C)C2)s1 (configuration not stated)	none
COc1cc2c(cc1OC)-c1c(OC)c(OC)cc3c1[C@H](C2)N(C)CC3	SENP7 block 51.6, SENP6 block 83.0 | SENP8 confirm inactive | SENP6 confirm 66.0 | SENP7 conf inactive | Casp3 select inactive | SENP luc ctr inactive
CCOc1ccc(NC(=O)c2c(O)[nH]c(=O)[nH]c2=O)cc1	SENP7 block 80.0, SENP6 block 74.4, SENP8 block-2 59.0 (no result: HSP90 refold inh) | SENP8 confirm 71.3 | SENP6 confirm 58.8 | SENP7 conf 94.9 | Casp3 select 83.9 | SENP luc ctr inactive
CCOC(=O)c1ccc(NC(=O)c2c(O)[nH]c(=O)[nH]c2=O)cc1	SENP7 block 71.9, SENP6 block 82.9, SENP8 block-2 66.2 | SENP8 confirm inactive | SENP6 confirm inactive | SENP7 conf inactive | Casp3 select inactive | SENP luc ctr inactive
COCCNC(=O)c1c(N)n(CCC(C)C)c2nc3ccccc3nc12	SENP6 block 86.2, SENP8 block-2 81.2 | SENP8 confirm inactive | SENP6 confirm inactive | SENP7 conf inactive | Casp3 select inactive | SENP luc ctr inactive
COc1ccc(NP2(=O)NCCCN2)cc1	none (no result: SENP7 block, SENP6 block, HSP90 refold inh, SENP8 block-2)
COc1ccc2[nH]c(C)c(CCNCc3cn(C)c4ccccc34)c2c1	none (no result: HSP90 refold inh)
CN1C(=O)C(Cc2ccccc2)C(=O)N(C)C1=O	none (no result: SENP7 block, SENP6 block, HSP90 refold inh, SENP8 block-2)
COc1ccc([C@@H](O)[C@@H](N)c2ccccc2)cc1	none (no result: HSP90 refold inh)
CN1C(=O)C(=Cc2ccccc2OCc2ccc(Cl)cc2)C(=O)N(C)C1=O	SENP7 block 63.8, SENP6 block 75.1 | SENP8 confirm inactive | SENP6 confirm 57.2 | SENP7 conf 76.2 | Casp3 select 51.9 | SENP luc ctr 69.8
c1ccc2c(c1)Sc1ccccc1N2CC1CN2CCC1CC2 (configuration not stated)	none
COc1ccc(Cc2nccc3cc(OC)c(OC)cc23)cc1OC	SENP8 block-1 55.4, SENP6 block 63.9 | SENP8 confirm inactive | SENP6 confirm inactive | SENP7 conf inactive | Casp3 select inactive | SENP luc ctr inactive
Cc1ccc(NC(=O)c2snnc2C)cc1Cl	SENP7 block 60.2, SENP6 block 64.8 | SENP8 confirm inactive | SENP6 confirm inactive | SENP7 conf 82.8 | Casp3 select 63.5 | SENP luc ctr 61.3
CCCNC1=C(C)C(=O)C2=C(C1=O)C(COC(N)=O)[C@]1(OC)C3NC3CN21 (some centres not stated)	SENP6 block 65.8 | SENP8 confirm inactive | SENP6 confirm inactive | SENP7 conf inactive | Casp3 select inactive | SENP luc ctr inactive
CNC(=O)Oc1cccc(-c2cn3cc(Cl)ccc3n2)c1	SENP7 block 83.2, SENP6 block 85.3, HSP90 refold inh 48.9, SENP8 block-2 83.2 | SENP8 confirm 92.4 | SENP6 confirm 94.7 | SENP7 conf 101.7 | Casp3 select 94.8 | SENP luc ctr 92.0
CCN(CC)P(=O)(Oc1ccccc1)Oc1ccccc1	none
O=C(N/N=C/c1c(O)n(C2CC2)c(=S)[nH]c1=O)c1ccccc1O	SENP7 block 82.6, SENP6 block 81.5, SENP8 block-2 82.9 | SENP8 confirm 88.4 | SENP6 confirm 85.5 | SENP7 conf 94.6 | Casp3 select 87.4 | SENP luc ctr inactive
Cc1nc2ccccc2c(=O)n1-c1ccc(Br)cc1[N+](=O)[O-]	none
C1CCC2S[C@H]3CCCCC3NC2C1 (some centres not stated)	none
CO[C@H]1C=C2CCN(C)[C@H]2C2c3cc4c(cc3C(=O)O[C@@H]21)OCO4 (some centres not stated)	none (no result: HSP90 refold inh)
O=C(CCc1ccc(O)cc1)N1C[C@H]2C[C@@H](C1)c1cccc(=O)n1C2	none
O=C(N/N=C/c1c(O)n(-c2ccccc2)c(=S)[nH]c1=O)c1ccccc1	none
Clc1ccccc1Nc1ncnc(-n2cccc2)n1	SENP7 block 71.6, SENP6 block 81.5, SENP8 block-2 64.0 | SENP8 confirm 67.1 | SENP6 confirm 68.0 | SENP7 conf 91.1 | Casp3 select 59.6 | SENP luc ctr inactive
CCCCNC(=O)c1c(N)n(CCCOC)c2nc3ccccc3nc12	SENP6 block 88.6, SENP8 block-2 85.9 | SENP8 confirm inactive | SENP6 confirm inactive | SENP7 conf inactive | Casp3 select inactive | SENP luc ctr inactive
